The target in data set [1] is T1, Dihydrofolate reductase (Homo sapiens) (UniProt P00374).
T1 sequence (whole entry): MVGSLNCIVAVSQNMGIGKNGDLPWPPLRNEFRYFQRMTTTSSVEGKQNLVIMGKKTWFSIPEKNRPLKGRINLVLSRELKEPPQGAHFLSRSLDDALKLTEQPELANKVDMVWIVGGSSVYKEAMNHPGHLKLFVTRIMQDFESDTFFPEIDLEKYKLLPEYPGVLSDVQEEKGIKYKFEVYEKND
As to the kind of experiment: Inhibition of DHFR in human HCT116 cell lysate assessed as reduction in conversion of DHF to THF after 16 hrs. The method in brief: (§1)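 HCT116 cells treated 16 h at 0.001 to 1 µM or 40 to 70 µM, then lysed. 400 µg lysate protein in PBS with 50 µM DHF and 200 µM NADPH, with matching controls containing 1 µM methotrexate. A340 decrease followed over 15 min at room temperature. MTX-sensitive rate given as % of DMSO-treated cells. Mean of three independent experiments.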

For data set [2], the target named is T2, Thioredoxin reductase 1, cytoplasmic (Homo sapiens) (UniProt Q16881).
T2 sequence (whole entry): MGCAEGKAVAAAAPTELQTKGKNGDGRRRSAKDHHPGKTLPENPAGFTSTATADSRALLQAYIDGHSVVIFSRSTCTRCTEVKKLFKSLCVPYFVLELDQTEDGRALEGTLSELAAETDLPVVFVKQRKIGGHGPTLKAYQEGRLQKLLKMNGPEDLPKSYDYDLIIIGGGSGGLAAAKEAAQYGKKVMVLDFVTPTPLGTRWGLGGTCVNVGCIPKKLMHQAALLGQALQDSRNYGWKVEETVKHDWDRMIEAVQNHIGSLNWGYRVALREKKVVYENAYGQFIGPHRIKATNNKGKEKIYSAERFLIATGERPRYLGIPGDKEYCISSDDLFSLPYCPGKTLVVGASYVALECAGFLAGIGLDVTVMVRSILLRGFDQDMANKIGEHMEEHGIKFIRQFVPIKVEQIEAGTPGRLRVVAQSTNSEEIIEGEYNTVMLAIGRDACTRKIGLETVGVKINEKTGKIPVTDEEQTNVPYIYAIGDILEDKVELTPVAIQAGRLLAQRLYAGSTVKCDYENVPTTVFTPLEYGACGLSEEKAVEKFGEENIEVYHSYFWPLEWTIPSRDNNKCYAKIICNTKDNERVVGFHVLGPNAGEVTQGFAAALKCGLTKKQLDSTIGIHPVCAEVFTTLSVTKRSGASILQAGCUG
As to the kind of experiment: Inhibition of thioredoxin reductase in human HCT116 cell lysate using thioredoxin as substrate at 0.001 to 1 uM after 16 hrs by end point insulin assay method.

The subject of data set [3] is HCT-116. As to the kind of experiment: Antiproliferative activity against human HCT116 cells after 72 hrs by MTT assay. The note with it: HCT-116, 72 h; for CC50: read-out: LC50 (the source's name). The data set is classed as functional. The method in brief: (§2)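 Cells kept in RPMI 1640 with 10% FBS, penicillin and streptomycin at 37°C and 5% CO2. Seeded at 1.0 x 10^4/well and left to adhere overnight. Serial dilutions made in medium from DMSO stocks. MTT at 400 µg/ml final for 4 h, read at T0 and after 72 h. Formazan dissolved in DMSO:glycine pH 10.5, A550. GI50 and LC50 interpolated from absorbance versus log concentration.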
(In general: Formazan colour is commonly taken as a measure of viable cells.)

The target of data set [4] is T2, Thioredoxin reductase 1, cytoplasmic (Homo sapiens). Nature of the data set: Inhibition of thioredoxin reductase in human HCT116 cell lysate using thioredoxin as substrate at 40 to 70 uM after 16 hrs by end point insulin assay method. The method in brief:
(§3)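 HCT116 cells treated 16 h at 0.001 to 1 µM or 40 to 70 µM, then lysed. Stopped with 1 mM DTNB and 240 µM NADPH in 6 M guanidine HCl and Tris pH 8.0, read at A412. Given as % of DMSO-treated cells. Mean of three experiments.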

A further data set deals with T3, Dihydrofolate reductase (Homo sapiens, UniProt P00374).
T3 sequence (P00374 whole entry): T1 sequence (whole entry)
As to the kind of experiment: Inhibition of recombinant human DHFR assessed as reduction in conversion of DHF to THF measured every 30 secs for 6 mins by UV-Vis spectrophotometric method.

The test system of a further data set is MCF7. Nature of the data set: Antiproliferative activity against human MCF7 cells after 72 hrs by MTT assay. The conditions noted are these: MCF7, 72 h. It counts as functional. The method in brief: as §2
In data set [5] the target is T4, Thioredoxin reductase 1, cytoplasmic (Rattus norvegicus, UniProt O89049).
T4 sequence (O89049 whole entry): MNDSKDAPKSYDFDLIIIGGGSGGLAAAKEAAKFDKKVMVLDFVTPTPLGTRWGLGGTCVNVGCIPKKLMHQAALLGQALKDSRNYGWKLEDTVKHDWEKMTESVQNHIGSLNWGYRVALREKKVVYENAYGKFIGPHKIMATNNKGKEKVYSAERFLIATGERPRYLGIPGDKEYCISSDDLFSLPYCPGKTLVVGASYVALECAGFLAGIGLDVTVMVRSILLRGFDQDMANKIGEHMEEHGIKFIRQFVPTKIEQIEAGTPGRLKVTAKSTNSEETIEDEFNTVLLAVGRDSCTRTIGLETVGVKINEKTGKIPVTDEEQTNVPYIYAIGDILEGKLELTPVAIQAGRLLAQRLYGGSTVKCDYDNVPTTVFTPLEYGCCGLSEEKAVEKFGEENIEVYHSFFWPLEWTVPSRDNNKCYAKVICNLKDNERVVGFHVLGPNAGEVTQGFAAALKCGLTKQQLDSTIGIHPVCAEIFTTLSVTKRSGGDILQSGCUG
As to the kind of experiment: Inhibition of […] thioredoxin reductase after 30 mins by DTNB reduction assay. The conditions noted are these: read-out: IC50. The method in brief: (§4)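 Rat liver TrxR at 2.1 units/ml preincubated with a range of test concentrations and 200 µM NADPH in 50 mM Tris-HCl, 1 mM EDTA, pH 7.5, at room temperature for 30 or 60 min. Equal volume of buffer with 5 mM DTNB and 200 µM NADPH then added. A412 followed over 2 min. Activity as % of vehicle Vmax; IC50 from log concentration plot.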

Data set [6] deals with T1, Dihydrofolate reductase (Homo sapiens). As to the kind of experiment: Inhibition of DHFR in human HCT116 cell lysate assessed as reduction in conversion of DHF to THF at 40 to 70 uM after 16 hrs. The method in brief:
as §1

Data set [7] deals with T2, Thioredoxin reductase 1, cytoplasmic (Homo sapiens). Nature of the data set: Inhibition of thioredoxin reductase in human HCT116 cell lysate using thioredoxin as substrate after 16 hrs by end point insulin assay method. The method in brief:
as §3

The subject of data set [8] is HCT-116. As to the kind of experiment: Upregulation of DHFR protein levels in human HCT116 cell lysate at 40 to 70 uM after 16 hrs by Western blot analysis. The data set is classed as functional, cell-based. The method in brief: (§5)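 HCT116 plated at 1.5 x 10^6 per 100 mm plate, grown 48 h, then treated 16 h at 40 to 70 µM. Adherent and floating cells pooled and lysed in Triton X-100 buffer with protease inhibitors. Lysates cleared and protein measured by Bradford. Equal protein run on SDS-PAGE and blotted. DHFR or TrxR detected by ECL, β-actin antibody also used. Three independent experiments.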
In general terms: A western blot detects proteins with antibodies after separation by electrophoresis.

Data set [9] deals with T4, Thioredoxin reductase 1, cytoplasmic. As to the kind of experiment: Inhibition of […] thioredoxin reductase after 60 mins by DTNB reduction assay. The note with it: read-out: IC50. The method in brief:
as §4

Data set [10] has as its system HCT-116. As to the kind of experiment: Effect on thioredoxin reductase protein levels in human HCT116 cell lysate at 40 to 70 uM after 16 hrs by Western blot analysis. It counts as cell-based. The note with it: hct-116, 16 h. The method in brief: as §5
Data set [11] deals with T1, Dihydrofolate reductase (Homo sapiens). The note with it: 0.0001 to 1 uM.

Each structure is given as a SMILES string. Active and inactive are the calls of the source. No cut-off for these calls is given here.

`CC1(C)N=C(N)N=C(N)N1OCCCOc1ccccc1`: in data set [1], the inhibition result was “Dose-dependent effect”. Besides, the inhibition entry in data set [2] and in data set [4] was “inactive” in each case. The GI50 in the data set with HCT-116 [3] was 0.036 µM; in the data set on MCF7, 0.107 µM. Further, in the data set on HCT-116 [3], the CC50 is above 100 µM. The IC50 on Dihydrofolate reductase is 0.0053 µM. In addition, the LC50 (concentration killing 50% of cells present at T0) with MCF7 is above 100 µM.

As to `Cl.NC1=NC2(CCCC2)N(OCCCCOc2cccc(C(=O)/C=C/c3ccccc3)c2)C(N)=N1`, the inhibition result in [1] and in [7] was “Dose-dependent effect” in each case. In addition, the IC50 in data set [5] amounted to 9.2 µM; in data set [9] it was 5.9 µM; on Dihydrofolate reductase, 0.0026 µM. In data set [2], the inhibition entry is “inactive”. The results for the GI50 with HCT-116 [3] and in the data set on MCF7 were 0.116 µM and 0.127 µM, respectively. The CC50 with HCT-116 [3] amounted to 13.5 µM. For the same compound, the inhibition result in [6] is “Active”. In addition, the result in the data set on HCT-116 [8] was Active. Moreover, the LC50 (concentration killing 50% of cells present at T0) in the data set with MCF7 was 9.7 µM. The Activity result with HCT-116 [10] is recorded as “Non-Toxic”.

With `Cl.NC1=NC2(CCCC2)N(OCCCOc2cccc(C(=O)/C=C/c3ccccc3)c2)C(N)=N1`, the inhibition result in data set [1] and in data set [7] was “Dose-dependent effect” throughout. Moreover, the IC50 in [5] worked out at 7.5 µM; in data set [9], 4.6 µM; on Dihydrofolate reductase it was 0.0061 µM. Moreover, the inhibition entry in data set [2] was “inactive”. In addition, the GI50 was 0.026 µM in the data set on HCT-116 [3] and 0.08 µM in the data set on MCF7. Moreover, in the data set on HCT-116 [3], the CC50 was 14.1 µM. Further, the inhibition result in data set [6] was “Active”. The outcome with HCT-116 [8] was Active. The LC50 (concentration killing 50% of cells present at T0) in the data set on MCF7 was determined as 11.2 µM. Further, the Activity result in the data set on HCT-116 [10] is recorded as “Non-Toxic”.

With `O=C(/C=C/c1ccccc1)c1ccccc1` [CHALCONE], the IC50 was determined as 46.4 µM in [5] and 26.7 µM in [9]. Further, the inhibition result in data set [2] and in data set [11] was “inactive” each time. In data set [4], the inhibition entry was “Active”.

As for `NC1=NC2(CCCC2)N(OCCCOc2ccccc2)C(N)=N1`, the inhibition entry in [1] was “Dose-dependent effect”. Further, in data set [2], the inhibition result was “inactive”. Moreover, in the data set on HCT-116 [3], the GI50 was found to be 0.021 µM and the CC50 is above 100 µM. The inhibition result in data set [4] is “inactive”. Besides, the IC50 at Dihydrofolate reductase amounted to 0.0199 µM. In the data set on MCF7, this compound showed a GI50 of 0.077 µM and an LC50 (concentration killing 50% of cells present at T0) of 90.8 µM.

By GI50 is commonly meant the concentration that inhibits growth by half. A high value points to lower sensitivity of the cells. Usually IC50 stands for the point on the concentration scale where inhibition reaches its midpoint.

The values are drawn from ChEMBL document CHEMBL4007411, “Design, Synthesis, and Biological Evaluation of Coupled Bioactive Scaffolds as Potential Anticancer Agents for Dual Targeting of Dihydrofolate Reductase and Thioredoxin Reductase” (J Med Chem, 2017).
